APJ agonist: APJ receptor agonism; AID 2520; activation, % at 20 µM; P35414; CHO-K1 APJ PathHunter beta-arrestin, luminescence; 0% DMSO wells, 100% apelin; hit rate 0.11% among 330,000;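 active = activation more than six SD over the plate average, tested at 20 µM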;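 also: 0% = DMSO alone and 100% = apelin-13 at 10 nM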
Target sequence (P35414 whole entry, looked up): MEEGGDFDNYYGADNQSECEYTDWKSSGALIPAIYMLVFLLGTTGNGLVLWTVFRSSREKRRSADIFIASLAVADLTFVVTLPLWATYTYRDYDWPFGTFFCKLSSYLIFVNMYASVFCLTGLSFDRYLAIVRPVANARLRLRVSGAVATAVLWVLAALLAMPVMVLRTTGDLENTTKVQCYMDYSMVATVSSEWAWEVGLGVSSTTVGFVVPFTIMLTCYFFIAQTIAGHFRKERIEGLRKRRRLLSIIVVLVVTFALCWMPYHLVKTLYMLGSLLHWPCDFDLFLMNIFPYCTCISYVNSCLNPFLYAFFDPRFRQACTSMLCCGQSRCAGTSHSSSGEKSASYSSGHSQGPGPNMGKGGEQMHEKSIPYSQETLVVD
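Material: CHO-K1 APJ beta-arrestin complementation cell line; Input: cell density 1000 per well; Incubation: compound stimulation 90 min at 25 °C, detection 60 min; Signal: luminescence from split beta-galactosidase complementation, Galacton Star/Emerald II substrate; Controls: DMSO-only wells as negative, 10 nM Apelin-13 as positive control.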
CXCR6 inh: blocks human CXCR6 beta-arrestin recruitment; O00574; CHO-K1 PathHunter CXCR6 beta-arrestin, luminescence; inhibition, % at 20 µM; hit rate 0.36% among 360,000; in the data active = inhibition above about 34%, passing the limit was not always enough;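 also: antagonist mode with CXCL16 agonist at 10 nM final; 0% = 10 nM CXCL16 with DMSO and 100% = unstimulated wells without agonist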
EBI2 block: EBI2 (human) antagonism; P32249; EBI2 beta-arrestin recruitment, luminescence, 7a,25-OHC stimulated; inhibition, % at 5 µM; hit rate 0.81% among 360,000; AID 651636; in the data active = inhibition above about 38%;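 also: enzyme fragment complementation signal reports receptor beta-arrestin coupling in cells; 0% = agonist plus DMSO wells and 100% = wells without agonist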
Target sequence (P32249 whole entry, looked up, the tested form may be a part): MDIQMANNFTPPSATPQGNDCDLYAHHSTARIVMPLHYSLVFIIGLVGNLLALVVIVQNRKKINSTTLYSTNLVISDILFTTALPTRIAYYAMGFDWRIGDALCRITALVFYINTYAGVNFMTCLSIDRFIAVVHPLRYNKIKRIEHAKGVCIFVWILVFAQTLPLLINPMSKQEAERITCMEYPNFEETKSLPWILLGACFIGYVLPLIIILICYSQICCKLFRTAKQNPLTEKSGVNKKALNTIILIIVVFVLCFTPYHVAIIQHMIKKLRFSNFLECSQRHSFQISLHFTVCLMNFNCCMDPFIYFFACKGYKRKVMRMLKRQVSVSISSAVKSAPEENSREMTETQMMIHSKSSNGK
APJ antagonist: blocks the human apelin receptor APJ; P35414; AID 2521; CHO-K1 APJ beta-arrestin complementation, luminescence; hit rate 0.32% among 330,000; inhibition, % at 20 µM;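 active = inhibition above about 40% at 20 µM, limit read from the data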;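 also: cells challenged with 10 nM apelin-13 agonist together with compound; plate controls were apelin-13 plus DMSO wells for no effect and DMSO wells lacking apelin-13 for full effect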
CCR6 antag: CCR6 (human) receptor antagonism; CHO-K1 CCR6 PathHunter beta-arrestin, luminescence, CCL20-stimulated; inhibition, % at 20 µM; hit rate 0.49% among 340,000; AID 493098;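 active = compounds whose inhibition of the agonist-driven luminescence signal at 20 µM reaches about 50%, limit read from the data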;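 also: cells stimulated with CCL20 at 14 nM final; plate controls were DMSO with CCL20 for no effect and DMSO without agonist for full effect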
EBI2 antag conf: EBI2 (human) antagonism, single concentration confirmation; shares compounds with EBI2 block; EBI2 beta-arrestin luminescence, 7a,25-OHC antagonism; inhibition, % at 5 µM; hit rate 29% among 2,400; AID 651997;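 active = inhibition of at least 50%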
EBI2 ag: EBI2 agonism counter-screen | shares compounds with EBI2 block | EBI2-expressing cells, agonist mode, luminescence, 60 min; 0% vehicle, 100% 7α,25-dihydroxycholesterol control | activation, % at 5 µM | 2,400 tested, under 10 active | AID 652000;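 active = activation of at least 50%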
bGal counter: beta-galactosidase inhibition counter-screen. AID 652176. purified beta-galactosidase, luminescent Galacton Star, 15 min. inhibition, % at 5 µM. hit rate 1% among 2,400. shares compounds with EBI2 block;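 active = replicate-average signal at least 3 plate SD below neutral wells, shown as high inhibition, flagging enzyme-inhibiting false positives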;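 also: 0% = DMSO wells with enzyme and 100% = wells lacking enzyme; higher means stronger loss of beta-gal luminescence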
* = called active by the depositor; nt = no result shown. Shown are actives, neighbours in structure and some others; about 1.5% of the full set was active somewhere.

SMILES	APJ agonist	CXCR6 inh	EBI2 block	APJ antagonist	CCR6 antag	EBI2 antag conf	EBI2 ag	bGal counter
CN(Cc1ccccc1)C(=O)C1(C)CCN1C(=O)Cc1ccc(Cl)cc1Cl (stereo unspecified)	nt	1.5	-2.5	nt	nt	nt	nt	nt
COc1ccc(-c2cc(C(=O)N3CCN(C(c4ccccc4)c4ccccc4)CC3)no2)cc1	-5.2	0.3	90.8*	0.3	12.7	76.3*	0.2	9.1
COc1cc(-c2nc3cc(C)ccn3c2NC2CCCCC2)ccc1-c1ccc(C(C)=O)cc1	6.9	10.4	58.6*	12.6	7.8	45.6	-1.5	-1.9
O=C(/C=C/c1ccc(Cl)cc1Cl)c1nc2ccccc2[nH]1	-1.2	3.2	44.2*	14.5	18.2	15.5	1.2	1.4
COc1cccc(C2=CC(=O)C[C@H](c3ccc(Cl)cc3)C2)c1	-1.7	6.0	46.4*	1.2	29.4	31.8	-0.1	11.5
CCc1nc2ccc(C(=O)Nc3cc(-c4ccccc4)ccc3OC)cn2c1N(C)Cc1ccc(OC)cc1	nt	12.9	44.5*	nt	nt	0.0	-0.2	-6.4
O=C(CCCN1C(=O)/C(=C/c2cccs2)SC1=S)NNC(=O)c1ccc(F)cc1	-2.9	13.8	63.2*	15.3	19.5	19.3	-1.7	-11.1
C#CC(=O)CC1(CN(Cc2ccccc2)C(=O)OC(C)(C)C)CCCCC1	nt	7.3	3.3	nt	10.1	nt	nt	nt
COc1cc(-c2nnc(CSc3nnc(Nc4ccc(Oc5ccccc5)cc4)s3)o2)cc(OC)c1OC	1.4	5.3	17.4	-16.2	1.4	nt	nt	nt
COc1cc(OC)cc(C2=Cc3ccccc3C(CC(=O)c3ccco3)N2c2ccc(-c3cncnc3)cc2)c1 (stereo unspecified)	nt	-3.9	-0.2	nt	nt	nt	nt	nt
C=Cc1ccc(C2=CC(=O)C[C@H](c3ccc(OC)cc3)C2)cc1	-3.2	-4.8	77.1*	-26.4	13.9	53.9*	0.2	12.1
Cc1cccc2c(C(=O)N3CCN(c4ccccc4)CC3)cc(-c3ccncc3)nc12	-2.4	0.3	46.9*	1.9	4.4	27.8	0.1	-2.0
Cc1cc(C(=O)O/N=C(\N)c2ccncc2)ccc1[N+](=O)[O-]	15.7	-15.3	-18.6	-39.2	4.2	nt	nt	nt
O=C(/C=C/c1ccc(Br)cc1)N1CCN(c2cccc(C(F)(F)F)c2)CC1	nt	3.3	94.1*	nt	19.5	80.9*	-1.1	-11.6
Cc1ccc(S(=O)(=O)N2CCCN(C(=O)c3ccc(-n4nccc4C)cc3)CC2)cc1	1.2	2.1	46.8*	11.6	0.1	18.3	3.5	0.2
O=C(COc1cccc(Cl)c1)N/N=C\c1cc2ccccc2nc1Cl	0.8	-5.6	52.6*	-6.0	-1.7	42.1	-1.1	-9.8
CCOC(=O)c1[nH]c2ccc(OCC)cc2c1CCCN1C(=O)c2ccccc2C1=O	-1.6	4.5	45.9*	1.8	19.6	44.6	0.0	7.6
CCOc1ccc(NC(=S)Nc2ccc(OC)cc2)cc1	-2.5	3.3	75.5*	-7.1	-3.1	62.8*	-1.2	-14.7
Cc1c(C(=O)NCCNc2ncc(C(F)(F)F)cc2Cl)cccc1[N+](=O)[O-]	-1.3	0.5	9.9	-5.2	24.1	nt	nt	nt
O=C(NC1CCCCCC1)c1ccc(=O)n(Cc2ccccc2)n1	0.3	13.1	46.4*	11.0	19.1	35.4	0.4	6.8
Cc1ccc(OCC(=O)NC(=S)Nc2ccccn2)c(Br)c1	-5.1	1.2	-8.4	-5.7	-2.9	nt	nt	nt
COc1cc2nc(C3CCC3)n(NC(=O)c3ccco3)c(=O)c2cc1OC	-3.3	0.3	-11.7	8.5	-0.7	nt	nt	nt
Cc1ccc(C)c(CN2CCC(CNC(=O)Nc3ccc(Cl)cc3)CC2)c1	-2.1	-10.6	21.2	0.3	6.9	nt	nt	nt
O=C(NCc1ccc(F)cc1)c1[nH]c(C(F)(F)F)nc1-c1ccccc1	nt	-8.2	-5.9	nt	nt	nt	nt	nt
CC1(C)CC(=O)C2=C(C1)OC1=C(C(=O)CC(C)(C)C1)C2c1ccc(O)c([N+](=O)[O-])c1	-6.1	14.7	-2.8	23.7	22.1	nt	nt	nt
SMILES	APJ agonist	CXCR6 inh	EBI2 block	APJ antagonist	CCR6 antag	EBI2 antag conf	EBI2 ag	bGal counter
CCCC(=O)Nc1ccc(N2CCN(C(=O)c3cc4ccccc4o3)CC2)cc1	-3.3	-4.1	9.8	-2.4	1.1	nt	nt	nt
CC(NC(=O)c1ccccc1)C(=O)NNC(=O)c1ccccc1Cl (stereo unspecified)	-1.8	10.9	0.0	8.8	3.6	nt	nt	nt
CCCCSc1nc2ccc(Nc3nc(N4CCOCC4)nc(N4CCOCC4)n3)cc2s1	0.5	7.0	46.4*	0.8	7.6	23.7	-0.8	-6.2
CCSC1=N/C(=C\c2ccc(C(=O)O)cc2)C(=O)S1	-4.9	4.3	-0.1	19.4	19.1	nt	nt	nt
CCN(CC)c1ccc2nc3ccccc3[n+](CC)c2c1	-6.3	21.1	4.4	28.8	40.1	nt	nt	nt
COc1ccc(C2=CC(=O)CC(c3ccc(OC)cc3)C2)cc1 (stereo unspecified)	-4.2	-1.1	51.5*	11.5	23.7	29.5	-1.9	-12.6
COc1ccc(C2=NN(C(=O)CSc3cn(C)c4ccccc34)C(c3ccc(OC)cc3)C2)cc1 (stereo unspecified)	-3.9	6.2	83.9*	5.1	4.2	65.1*	-1.1	-9.9
c1ccc2c(-c3cc(NCc4ccncc4)n4nccc4n3)cccc2c1	nt	0.6	-3.8	nt	nt	nt	nt	nt
CN(C(=O)COC(=O)CNC(=O)c1sc2ccccc2c1Cl)c1ccccc1	-2.9	6.5	-2.6	-22.5	-8.0	nt	nt	nt
CCOc1ccc(C(=O)N2CCCN(C(=O)c3ccc(OCC)cc3)CC2)cc1	-3.6	-8.5	45.1*	9.2	8.3	39.1	3.6	1.2
COc1ccc(CCNC(=O)C23CN(Cc4ccccc4)CC2C(c2ccc([N+](=O)[O-])cc2)=NO3)cc1 (stereo unspecified)	0.4	2.6	60.8*	-7.1	3.0	29.7	-1.6	-12.1
O=C(c1cc2ccccc2o1)N1CCN(c2ccccn2)CC1	3.4	-2.7	50.7*	-10.9	9.9	35.0	-1.3	-14.6
Cc1csc(N/N=C/c2ccc([N+](=O)[O-])cc2)n1	6.3	-8.4	-7.7	0.5	-4.9	nt	nt	nt
Cc1cc(C2=CC(=O)C[C@H](c3ccc(F)cc3)C2)ccc1F	nt	-8.5	48.7*	nt	nt	27.1	0.0	6.4
O=C1CCCC2=C1C1(CCCCC1)N=C(Nc1nc3ccccc3o1)N2	4.0	2.3	47.4*	15.7	-26.5	40.1	-1.8	-21.1
O=C(CCn1cnc2ccccc21)N/N=C/C=C/c1ccccc1	1.3	-3.9	45.8*	5.8	8.0	52.0*	0.7	5.0
COc1ccc(C(=O)/C=C/C(=O)N(Cc2ccccc2)C(C(=O)NC2CCCCC2)c2ccncc2)c(O)c1 (stereo unspecified)	-5.5	13.2	7.7	9.1	3.6	nt	nt	nt
COc1cc(OC)cc(C(=O)N2CCC(C(=O)c3ccc(F)cc3)CC2)c1	-3.1	-1.0	6.5	11.2	-4.6	nt	nt	nt
Cc1ccc(CNC(=O)C2CCN(S(=O)(=O)c3cccc4nonc34)CC2)cc1	-2.6	5.3	48.6*	4.0	17.0	23.8	-0.1	6.8
CC(C)C[C@@H](CN1CCCC1CN1C(=S)NC[C@@H]1Cc1ccccc1)N1C[C@H](Cc2ccc(O)cc2)N(CC2CCCCC2)C1=S (stereo partly specified)	nt	-0.2	16.0	nt	nt	nt	nt	nt
Cc1ccc(CCNC(=O)C23CN(Cc4ccccc4)CC2C(c2ccc([N+](=O)[O-])cc2)=NO3)cc1 (stereo unspecified)	7.8	0.7	65.1*	-17.0	1.9	43.0	-1.3	-0.8
O=C(NCCOc1ccccc1Cl)c1ccc2c(c1)S(=O)(=O)c1cc(Cl)ccc1C2=O	12.4	-30.3	-8.0	-7.3	-19.8	nt	nt	nt

High-throughput results as filed in PubChem BioAssay.
